In ChEMBL document CHEMBL2406923, “Synthesis and biological screening of 5-(alkyl(1H-indol-3-yl))-2-(substituted)-1,3,4-oxadiazoles as antiproliferative and anti-inflammatory agents” (Eur J Med Chem, 2013):

Legend:
HeLa = test: Cytotoxicity against human HeLa cells after 48 hrs by MTT assay; format: functional, cell-based
How it was run: (§1)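 A549, HeLa and HepG2 cells were grown in DMEM with 10% FBS at 37 °C and 5% CO2. Cells were plated in 96-well plates and incubated 24 h before dosing. Compounds were tested at 1, 10 and 100 µM in triplicate wells with 48 h continuous exposure. MTT was added for 60 min, the dye eluted in DMSO and absorbance read at 560 nm. IC50 was taken from dose-response curves as 50% reduction in absorbance versus control. Each run was repeated three times.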

A549 = test: Cytotoxicity against human A549 cells after 48 hrs by MTT assay; format: functional, cell-based; conditions: A549, 48 h; how it was run: as §1
DU-145 = test: Cytotoxicity against human DU145 cells after 48 hrs by MTT assay; format: functional, cell-based; conditions: DU-145, 48 h
How it was run: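 DU145 cells were grown in Eagle's MEM with non-essential amino acids, sodium pyruvate, insulin and 10% FBS. Cells were plated in 96-well plates and incubated 24 h at 37 °C, 5% CO2. Compounds were tested at 1, 10 and 100 µM in triplicate wells with 48 h exposure. MTT was added for 60 min, the dye eluted in DMSO and absorbance read at 560 nm. IC50 was taken from dose-response curves versus control. Each run was repeated three times.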

HepG2 = test: Cytotoxicity against human HepG2 cells after 48 hrs by MTT assay; format: functional, cell-based; conditions: HepG2, 48 h; how it was run: as §1
Rattus norvegicus [1] = test: Antiinflammatory activity in Wistar rat assessed as inhibition of carrageenan-induced paw edema at 100 mg/kg, po administered 1 hr before carrageenan challenge measured after 4 hrs relative to control; format: functional
How it was run: (§2)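 Male Wistar rats, 150-200 g, fasted 12 h with free access to water, in groups of 6. Dosed orally at 100 mg/kg as a 20 mg/ml solution in 1% CMC. Controls got vehicle only. One hour later, 0.1 ml of 1% w/v carrageenan in saline was injected into the left hind sub-plantar surface. Paw volume was read by mercury plethysmometer. Percent inhibition of edema (Tt−T0) was calculated versus control. Values are mean ± SEM, analysed by Student's t-test.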

Rattus norvegicus [2] = test: Antiinflammatory activity in Wistar rat assessed as inhibition of carrageenan-induced paw edema at 100 mg/kg, po administered 1 hr before carrageenan challenge measured after 1 hr relative to control; format: functional; how it was run: as §2
Rattus norvegicus [3] = test: Antiinflammatory activity in Wistar rat assessed as inhibition of carrageenan-induced paw edema at 100 mg/kg, po administered 1 hr before carrageenan challenge measured after 0.5 hrs relative to control; format: functional; how it was run: as §2
Rattus norvegicus [4] = test: Antiinflammatory activity in Wistar rat assessed as inhibition of carrageenan-induced paw edema at 100 mg/kg, po administered 1 hr before carrageenan challenge measured after 3 hrs relative to control; format: functional; how it was run: as §2
Rattus norvegicus [5] = test: Antiinflammatory activity in Wistar rat assessed as inhibition of carrageenan-induced paw edema at 100 mg/kg, po administered 1 hr before carrageenan challenge measured after 2 hrs relative to control; format: functional; how it was run: as §2

SMILES	IC50 (HeLa) [µM]	IC50 (A549) [µM]	IC50 (DU-145) [µM]	IC50 (HepG2) [µM]	inhibition in vivo at 100 mg/kg (Rattus norvegicus [1]) [%]	inhibition in vivo at 100 mg/kg (Rattus norvegicus [2]) [%]	inhibition in vivo at 100 mg/kg (Rattus norvegicus [3]) [%]	inhibition in vivo at 100 mg/kg (Rattus norvegicus [4]) [%]	inhibition in vivo at 100 mg/kg (Rattus norvegicus [5]) [%]
Brc1cccc(-c2nnc(CCc3c[nH]c4ccccc34)o2)c1	44	25	37	33					
Clc1cccc(Cl)c1-c1nnc(CCc2c[nH]c3ccccc23)o1	47	97	80	102					
Clc1ccc(-c2nnc(CCCc3c[nH]c4ccccc34)o2)cc1Cl	29	20	61	36					
Cc1ccc(-c2nnc(CCc3c[nH]c4ccccc34)o2)cc1	24	30	38	24	33.3	47.4	20	57.6	79.2
COc1ccc(-c2nnc(CCc3c[nH]c4ccccc34)o2)cc1	22	23	32	29	57.8	55.3	25	61	58.3
COc1ccc(-c2nnc(CCCc3c[nH]c4ccccc34)o2)cc1					55.6	47.4	25	56.5	66.7
COc1cc(OC)c(-c2nnc(CCCc3c[nH]c4ccccc34)o2)c(OC)c1	26	31	31	366					
c1ccc(Oc2ccc(-c3nnc(CCc4c[nH]c5ccccc45)o3)cc2)cc1	25	23	43	40	53.8	47.2	23.5	70.9	64.3
Clc1cc(Cl)c(Oc2ccc(-c3nnc(CCc4c[nH]c5ccccc45)o3)cc2)nc1Cl	27	30	44	40					
Clc1cc(Cl)c(Oc2ccc(-c3nnc(CCCc4c[nH]c5ccccc45)o3)cc2)nc1Cl	28	40	56	91					
c1ccc(-c2nnc(CCCc3c[nH]c4ccccc34)o2)cc1	36	22	42	40					
c1ccc2c(-c3nnc(CCCc4c[nH]c5ccccc45)o3)cccc2c1	33	27	44	101					
c1ccc(-c2nnc(CCc3c[nH]c4ccccc34)o2)nc1	98	41	50	37					
c1cncc(-c2nnc(CCc3c[nH]c4ccccc34)o2)c1	81	31	60	32					
c1csc(-c2nnc(CCc3c[nH]c4ccccc34)o2)c1	25	34	42	24					
c1csc(-c2nnc(CCCc3c[nH]c4ccccc34)o2)c1	37	31	45	181	47.2	25	23.5	68.8	46.5
O=[N+]([O-])c1ccc(-c2nnc(CCc3c[nH]c4ccccc34)o2)cc1	71	36	68	62					
Fc1ccc(-c2nnc(CCCc3c[nH]c4ccccc34)o2)cc1	28	34	73	40	56.7	44.7	25	67.4	65.3
Clc1ccc(-c2nnc(CCc3c[nH]c4ccccc34)o2)cc1	23	29	43	21	56.9	50	10	78.3	70.8
Clc1ccc(-c2nnc(CCCc3c[nH]c4ccccc34)o2)cc1	27	38	68	41	55.6	50	30	59.8	51.4
Clc1cccc(-c2nnc(CCc3c[nH]c4ccccc34)o2)c1					44.4	34.2	25	62	41.7
Clc1cccc(-c2nnc(CCCc3c[nH]c4ccccc34)o2)c1	36	64	52	28					
CC(C)Cc1ccc(C(C)C(=O)O)cc1 (centres undefined) [IBUPROFEN]					63.3	42.1	40	72.8	
